pIC50: −log10 of the molar value.
Experiments:
[1] = target: ALK tyrosine kinase receptor (Homo sapiens, UniProt Q9UM73); assay: Inhibition of ALK by TR-FRET based LanthaScreen assay
In short: (§1)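 TR-FRET LanthaScreen kinase assay with phosphorylation of a substrate; FGFR3 used as the K651E mutant. IC50 derived from two independent experiments; for some compounds, ALK and cKIT values are averages ± SDs of three independent experiments.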

[2] = target: Mitogen-activated protein kinase 1 (Homo sapiens, UniProt P28482); assay: Inhibition of ERK2 by Caliper mobility shift assay
Chain of Mitogen-activated protein kinase 1 (P28482 whole entry): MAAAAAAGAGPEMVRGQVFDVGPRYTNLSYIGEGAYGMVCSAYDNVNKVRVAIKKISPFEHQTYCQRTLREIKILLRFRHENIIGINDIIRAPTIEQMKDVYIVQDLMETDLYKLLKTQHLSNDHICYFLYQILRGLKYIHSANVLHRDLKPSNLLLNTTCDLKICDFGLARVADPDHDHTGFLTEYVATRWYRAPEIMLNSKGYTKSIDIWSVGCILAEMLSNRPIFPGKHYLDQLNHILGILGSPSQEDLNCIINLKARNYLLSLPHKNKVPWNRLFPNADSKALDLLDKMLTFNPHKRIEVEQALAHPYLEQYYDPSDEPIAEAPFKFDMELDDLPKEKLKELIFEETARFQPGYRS
In short: (§2)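 Caliper mobility shift kinase assay with phosphorylation of a substrate; IC50 derived from two independent experiments.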

Ephrin type-B receptor 4 = target: T1, Ephrin type-B receptor 4 (Homo sapiens, UniProt P54760); assay: Inhibition of EPHB4 by TR-FRET based LanthaScreen assay
T1 sequence (P54760 whole entry): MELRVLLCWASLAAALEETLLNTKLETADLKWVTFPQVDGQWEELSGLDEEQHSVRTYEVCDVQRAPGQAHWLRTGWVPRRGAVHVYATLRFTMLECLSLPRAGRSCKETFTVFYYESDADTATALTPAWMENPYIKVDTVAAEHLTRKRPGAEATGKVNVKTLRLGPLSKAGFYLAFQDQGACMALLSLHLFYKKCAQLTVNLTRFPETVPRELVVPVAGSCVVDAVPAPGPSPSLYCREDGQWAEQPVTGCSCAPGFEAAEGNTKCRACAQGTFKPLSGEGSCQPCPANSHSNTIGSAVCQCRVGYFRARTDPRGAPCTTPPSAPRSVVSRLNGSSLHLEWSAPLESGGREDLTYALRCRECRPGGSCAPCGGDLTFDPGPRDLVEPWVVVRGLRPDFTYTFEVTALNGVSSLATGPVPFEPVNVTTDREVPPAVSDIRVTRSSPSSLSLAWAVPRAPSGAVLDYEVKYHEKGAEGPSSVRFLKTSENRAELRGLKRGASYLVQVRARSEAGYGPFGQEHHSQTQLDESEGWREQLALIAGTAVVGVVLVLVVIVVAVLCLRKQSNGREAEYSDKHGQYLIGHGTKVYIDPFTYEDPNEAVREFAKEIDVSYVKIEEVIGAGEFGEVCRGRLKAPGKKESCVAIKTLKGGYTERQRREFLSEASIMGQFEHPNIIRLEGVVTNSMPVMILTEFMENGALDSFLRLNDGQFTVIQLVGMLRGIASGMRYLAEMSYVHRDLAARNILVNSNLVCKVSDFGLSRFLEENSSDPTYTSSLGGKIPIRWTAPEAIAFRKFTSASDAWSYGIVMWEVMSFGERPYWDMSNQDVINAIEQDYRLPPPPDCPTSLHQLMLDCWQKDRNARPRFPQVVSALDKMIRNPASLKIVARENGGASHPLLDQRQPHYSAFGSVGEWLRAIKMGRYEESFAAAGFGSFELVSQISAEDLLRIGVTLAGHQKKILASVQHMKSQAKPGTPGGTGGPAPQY
In short: (§3)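 LanthaScreen TR-FRET kinase format, run per the group's earlier protocol. IC50 from two independent experiments; for some compounds, PDGFRα and VEGFR2 values are means ± SD of three independent runs. The FGFR3 used was the K651E mutant.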

[3] = target: Mast/stem cell growth factor receptor Kit (Homo sapiens, UniProt P10721); assay: Inhibition of cKIT by TR-FRET based LanthaScreen assay; in short: as §1
Chain of Mast/stem cell growth factor receptor Kit (P10721 whole entry): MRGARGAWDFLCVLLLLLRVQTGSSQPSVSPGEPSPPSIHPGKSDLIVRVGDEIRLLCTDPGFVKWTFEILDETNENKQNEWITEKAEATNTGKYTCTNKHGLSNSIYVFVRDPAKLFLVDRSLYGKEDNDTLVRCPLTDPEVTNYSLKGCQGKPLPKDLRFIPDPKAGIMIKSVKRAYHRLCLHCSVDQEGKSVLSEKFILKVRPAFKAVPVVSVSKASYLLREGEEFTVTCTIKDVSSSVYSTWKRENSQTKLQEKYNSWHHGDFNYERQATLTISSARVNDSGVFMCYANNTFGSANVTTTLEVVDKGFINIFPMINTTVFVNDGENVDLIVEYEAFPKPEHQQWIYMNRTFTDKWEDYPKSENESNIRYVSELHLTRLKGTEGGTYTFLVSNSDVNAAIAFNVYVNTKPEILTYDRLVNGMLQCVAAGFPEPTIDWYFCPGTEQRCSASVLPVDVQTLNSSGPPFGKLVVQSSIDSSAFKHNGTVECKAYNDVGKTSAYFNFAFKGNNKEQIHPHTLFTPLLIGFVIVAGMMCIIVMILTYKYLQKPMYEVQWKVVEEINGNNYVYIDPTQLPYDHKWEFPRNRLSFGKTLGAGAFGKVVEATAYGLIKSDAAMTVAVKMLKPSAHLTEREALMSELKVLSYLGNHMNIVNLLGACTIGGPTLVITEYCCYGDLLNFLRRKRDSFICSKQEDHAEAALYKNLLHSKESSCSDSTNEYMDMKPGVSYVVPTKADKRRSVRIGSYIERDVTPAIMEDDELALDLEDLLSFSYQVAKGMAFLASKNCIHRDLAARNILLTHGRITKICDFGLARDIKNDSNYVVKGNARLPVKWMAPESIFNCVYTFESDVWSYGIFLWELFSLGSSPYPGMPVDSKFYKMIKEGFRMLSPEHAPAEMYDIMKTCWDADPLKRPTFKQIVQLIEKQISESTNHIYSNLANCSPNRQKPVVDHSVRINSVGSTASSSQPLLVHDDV

[4] = target: Tyrosine-protein kinase Lck (Homo sapiens, UniProt P06239); assay: Inhibition of LCK by TR-FRET based LanthaScreen assay
Chain of Tyrosine-protein kinase Lck (P06239 whole entry): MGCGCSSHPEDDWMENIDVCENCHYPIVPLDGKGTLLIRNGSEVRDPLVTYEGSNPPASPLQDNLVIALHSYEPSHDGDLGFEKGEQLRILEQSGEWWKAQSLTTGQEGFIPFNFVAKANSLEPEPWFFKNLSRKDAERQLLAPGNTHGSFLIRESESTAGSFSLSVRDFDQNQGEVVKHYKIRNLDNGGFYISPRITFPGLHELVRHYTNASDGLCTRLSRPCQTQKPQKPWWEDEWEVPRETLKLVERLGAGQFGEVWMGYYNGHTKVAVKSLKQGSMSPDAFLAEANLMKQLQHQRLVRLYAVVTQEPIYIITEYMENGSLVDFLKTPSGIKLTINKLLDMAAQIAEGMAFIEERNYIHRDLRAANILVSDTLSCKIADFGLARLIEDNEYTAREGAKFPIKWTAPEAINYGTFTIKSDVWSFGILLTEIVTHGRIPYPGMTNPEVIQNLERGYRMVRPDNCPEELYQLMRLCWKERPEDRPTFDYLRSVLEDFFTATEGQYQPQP

[5] = target: Platelet-derived growth factor receptor alpha (Homo sapiens, UniProt P16234, V561D); assay: Inhibition of PDGFRalpha V561D mutant by TR-FRET based LanthaScreen assay; in short: as §3
[6] = target: Proto-oncogene tyrosine-protein kinase receptor Ret (Homo sapiens, UniProt P07949); assay: Inhibition of RET by TR-FRET based LanthaScreen assay; in short: as §3
[7] = target: Non-receptor tyrosine-protein kinase TYK2 (Homo sapiens, UniProt P29597); assay: Inhibition of TYK2 by TR-FRET based LanthaScreen assay; in short: as §3
[8] = target: T2, Vascular endothelial growth factor receptor 2 (Homo sapiens, UniProt P35968); assay: Inhibition of VEGFR2 by TR-FRET based LanthaScreen assay; in short: as §3
T2 sequence (P35968 whole entry): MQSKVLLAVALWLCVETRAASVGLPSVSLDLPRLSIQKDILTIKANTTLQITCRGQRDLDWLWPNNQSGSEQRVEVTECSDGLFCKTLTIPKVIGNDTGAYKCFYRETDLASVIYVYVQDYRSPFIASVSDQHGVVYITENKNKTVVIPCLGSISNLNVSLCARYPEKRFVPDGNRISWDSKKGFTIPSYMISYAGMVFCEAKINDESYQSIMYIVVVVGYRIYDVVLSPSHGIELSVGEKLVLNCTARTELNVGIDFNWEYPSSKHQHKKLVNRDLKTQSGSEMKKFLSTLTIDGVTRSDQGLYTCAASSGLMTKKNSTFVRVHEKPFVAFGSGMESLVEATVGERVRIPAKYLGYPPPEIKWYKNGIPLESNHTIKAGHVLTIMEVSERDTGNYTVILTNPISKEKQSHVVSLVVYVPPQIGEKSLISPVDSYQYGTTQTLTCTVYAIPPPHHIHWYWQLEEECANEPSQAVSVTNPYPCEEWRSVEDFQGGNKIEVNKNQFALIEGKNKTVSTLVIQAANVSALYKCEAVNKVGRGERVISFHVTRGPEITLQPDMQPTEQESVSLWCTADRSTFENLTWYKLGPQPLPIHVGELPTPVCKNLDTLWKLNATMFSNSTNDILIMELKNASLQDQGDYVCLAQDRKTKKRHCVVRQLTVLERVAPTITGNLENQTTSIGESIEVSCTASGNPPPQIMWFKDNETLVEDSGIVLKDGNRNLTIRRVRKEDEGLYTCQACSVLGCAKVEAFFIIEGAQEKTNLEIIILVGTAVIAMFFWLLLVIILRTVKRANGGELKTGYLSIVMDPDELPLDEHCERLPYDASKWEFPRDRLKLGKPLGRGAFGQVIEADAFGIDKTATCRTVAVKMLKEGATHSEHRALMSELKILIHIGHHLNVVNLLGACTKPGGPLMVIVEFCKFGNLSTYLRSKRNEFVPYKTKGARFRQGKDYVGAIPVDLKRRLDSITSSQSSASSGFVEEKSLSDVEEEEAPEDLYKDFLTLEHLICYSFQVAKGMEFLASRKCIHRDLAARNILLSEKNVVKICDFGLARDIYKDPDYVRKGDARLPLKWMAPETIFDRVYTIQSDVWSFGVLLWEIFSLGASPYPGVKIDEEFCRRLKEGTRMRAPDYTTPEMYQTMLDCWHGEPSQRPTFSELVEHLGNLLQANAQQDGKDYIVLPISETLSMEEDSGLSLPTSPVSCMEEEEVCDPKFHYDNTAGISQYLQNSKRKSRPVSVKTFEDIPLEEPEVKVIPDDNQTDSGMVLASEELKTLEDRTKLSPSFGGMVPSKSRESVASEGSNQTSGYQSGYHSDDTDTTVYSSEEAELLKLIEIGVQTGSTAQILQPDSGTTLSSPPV

[9] = target: Dual specificity mitogen-activated protein kinase kinase 2 (Homo sapiens, UniProt P36507); assay: Inhibition of MEK2 by TR-FRET based LanthaScreen assay; in short: as §3
[10] = target: MAP kinase-activated protein kinase 5 (Homo sapiens, UniProt Q8IW41); assay: Inhibition of MK5 by TR-FRET based LanthaScreen assay; in short: as §3
Aurora kinase A = Aurora kinase A (Homo sapiens, UniProt O14965); assay: Inhibition of Aurora A kinase by Caliper mobility shift assay
In short: (§4)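 Caliper microfluidic mobility shift readout of substrate phosphorylation, run per the group's earlier kinase protocol. IC50 taken from two independent experiments.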

[11] = target: Tyrosine-protein kinase receptor UFO (Homo sapiens, UniProt P30530); assay: Inhibition of Axl by TR-FRET based LanthaScreen assay; in short: as §3
[12] = target: Tyrosine-protein kinase BTK (Homo sapiens, UniProt Q06187); assay: Inhibition of BTK by TR-FRET based LanthaScreen assay
[13] = target: Cyclin-dependent kinase 2 (Homo sapiens, UniProt P24941); assay: Inhibition of CDK2A by Caliper mobility shift assay; in short: as §4
[14] = Inhibition of CDK4D1 by Caliper mobility shift assay; in short: as §2
[15] = target: Tyrosine-protein kinase ZAP-70 (Homo sapiens, UniProt P43403); assay: Inhibition of ZAP70 by TR-FRET based LanthaScreen assay; in short: as §3
[16] = Inhibition of COT1 by Caliper mobility shift assay; in short: as §2
Ephrin type-A receptor 4 = Ephrin type-A receptor 4 (Homo sapiens, UniProt P54764); assay: Inhibition of EPHA4 by TR-FRET based LanthaScreen assay; in short: as §3
[17] = target: Fibroblast growth factor receptor 3 (Homo sapiens, UniProt P22607); assay: Inhibition of FGFR3 by TR-FRET based LanthaScreen assay; in short: as §3
[18] = target: Glycogen synthase kinase-3 beta (Homo sapiens, UniProt P49841); assay: Inhibition of GSK3-beta by TR-FRET based LanthaScreen assay; in short: as §3
[19] = target: Receptor tyrosine-protein kinase erbB-2 (Homo sapiens, UniProt P04626); assay: Inhibition of HER2 by TR-FRET based LanthaScreen assay; in short: as §3
[20] = target: Hepatocyte growth factor receptor (Homo sapiens, UniProt P08581); assay: Inhibition of HGFR by TR-FRET based LanthaScreen assay; in short: as §3
[21] = target: Insulin-like growth factor 1 receptor (Homo sapiens, UniProt P08069); assay: Inhibition of IGF1R by TR-FRET based LanthaScreen assay; in short: as §3
Insulin receptor = Insulin receptor (Homo sapiens, UniProt P06213); assay: Inhibition of INSR by TR-FRET based LanthaScreen assay; in short: as §3
[22] = target: Tyrosine-protein kinase JAK1 (Homo sapiens, UniProt P23458); assay: Inhibition of JAK1 by TR-FRET based LanthaScreen assay
[23] = target: Tyrosine-protein kinase JAK2 (Homo sapiens, UniProt O60674); assay: Inhibition of JAK2 by TR-FRET based LanthaScreen assay
[24] = target: Tyrosine-protein kinase JAK3 (Homo sapiens, UniProt P52333); assay: Inhibition of JAK3 by Caliper mobility shift assay; in short: as §4
[25] = Inhibition of PKAtau by TR-FRET based LanthaScreen assay; in short: as §1
[26] = target: Serine/threonine-protein kinase N1 (Homo sapiens, UniProt Q16512); assay: Inhibition of PKN1 by Caliper mobility shift assay; in short: as §4
[27] = target: Serine/threonine-protein kinase N2 (Homo sapiens, UniProt Q16513); assay: Inhibition of PKN2 by Caliper mobility shift assay; in short: as §4
[28] = target: Rho-associated protein kinase 2 (Homo sapiens, UniProt O75116); assay: Inhibition of ROCK2 by Caliper mobility shift assay; in short: as §4
[29] = target: Tyrosine-protein kinase ABL1 (Homo sapiens, UniProt P00519, T315I); assay: Inhibition of cABL T315I mutant by Caliper mobility shift assay; in short: as §4
[30] = target: Mitogen-activated protein kinase 14 (Homo sapiens, UniProt Q16539); assay: Inhibition of p38alpha by Caliper mobility shift assay; in short: as §4
[31] = target: T2, Vascular endothelial growth factor receptor 2; assay: Inhibition of VEGFR2 autophosphorylation by cell based assay
[32] = Chemical stability in HEPES buffer assessed as compound isomerization at pH 7.0 to 7.5 for 24 hrs at 37 degC; assay type: physicochemical; settings: read-out: Activity
In short: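 Compound incubated in HEPES buffer at pH 7.0−7.5 for 24 h at 37 °C; read-out is the percentage isomerization to the C7′-C8′ E isomer.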

[33] = target: cAMP-dependent protein kinase catalytic subunit alpha (Homo sapiens, UniProt P17612); assay: Inhibition of PKAalpha by TR-FRET LanthaScreen assay
[34] = target: MAP kinase-interacting serine/threonine-protein kinase 2 (Homo sapiens, UniProt Q9HBH9); assay: Inhibition of MNK2 by TR-FRET based LanthaScreen assay; in short: as §1
Plasma [35] = assay: Metabolic stability in mouse plasma assessed as compound conversion to metabolite C7'-C8' E isomer; assay type: ADME, cell-free
Blood = assay: Metabolic stability in mouse blood assessed as compound conversion to metabolite C7'-C8' E isomer; assay type: ADME, tissue-based
Plasma [36] = assay: Metabolic stability in human plasma assessed as compound conversion to metabolite C7'-C8' E isomer at 55 uM after 20 mins at 37 degC; assay type: ADME, cell-free

Chain of ALK tyrosine kinase receptor (Q9UM73 whole entry): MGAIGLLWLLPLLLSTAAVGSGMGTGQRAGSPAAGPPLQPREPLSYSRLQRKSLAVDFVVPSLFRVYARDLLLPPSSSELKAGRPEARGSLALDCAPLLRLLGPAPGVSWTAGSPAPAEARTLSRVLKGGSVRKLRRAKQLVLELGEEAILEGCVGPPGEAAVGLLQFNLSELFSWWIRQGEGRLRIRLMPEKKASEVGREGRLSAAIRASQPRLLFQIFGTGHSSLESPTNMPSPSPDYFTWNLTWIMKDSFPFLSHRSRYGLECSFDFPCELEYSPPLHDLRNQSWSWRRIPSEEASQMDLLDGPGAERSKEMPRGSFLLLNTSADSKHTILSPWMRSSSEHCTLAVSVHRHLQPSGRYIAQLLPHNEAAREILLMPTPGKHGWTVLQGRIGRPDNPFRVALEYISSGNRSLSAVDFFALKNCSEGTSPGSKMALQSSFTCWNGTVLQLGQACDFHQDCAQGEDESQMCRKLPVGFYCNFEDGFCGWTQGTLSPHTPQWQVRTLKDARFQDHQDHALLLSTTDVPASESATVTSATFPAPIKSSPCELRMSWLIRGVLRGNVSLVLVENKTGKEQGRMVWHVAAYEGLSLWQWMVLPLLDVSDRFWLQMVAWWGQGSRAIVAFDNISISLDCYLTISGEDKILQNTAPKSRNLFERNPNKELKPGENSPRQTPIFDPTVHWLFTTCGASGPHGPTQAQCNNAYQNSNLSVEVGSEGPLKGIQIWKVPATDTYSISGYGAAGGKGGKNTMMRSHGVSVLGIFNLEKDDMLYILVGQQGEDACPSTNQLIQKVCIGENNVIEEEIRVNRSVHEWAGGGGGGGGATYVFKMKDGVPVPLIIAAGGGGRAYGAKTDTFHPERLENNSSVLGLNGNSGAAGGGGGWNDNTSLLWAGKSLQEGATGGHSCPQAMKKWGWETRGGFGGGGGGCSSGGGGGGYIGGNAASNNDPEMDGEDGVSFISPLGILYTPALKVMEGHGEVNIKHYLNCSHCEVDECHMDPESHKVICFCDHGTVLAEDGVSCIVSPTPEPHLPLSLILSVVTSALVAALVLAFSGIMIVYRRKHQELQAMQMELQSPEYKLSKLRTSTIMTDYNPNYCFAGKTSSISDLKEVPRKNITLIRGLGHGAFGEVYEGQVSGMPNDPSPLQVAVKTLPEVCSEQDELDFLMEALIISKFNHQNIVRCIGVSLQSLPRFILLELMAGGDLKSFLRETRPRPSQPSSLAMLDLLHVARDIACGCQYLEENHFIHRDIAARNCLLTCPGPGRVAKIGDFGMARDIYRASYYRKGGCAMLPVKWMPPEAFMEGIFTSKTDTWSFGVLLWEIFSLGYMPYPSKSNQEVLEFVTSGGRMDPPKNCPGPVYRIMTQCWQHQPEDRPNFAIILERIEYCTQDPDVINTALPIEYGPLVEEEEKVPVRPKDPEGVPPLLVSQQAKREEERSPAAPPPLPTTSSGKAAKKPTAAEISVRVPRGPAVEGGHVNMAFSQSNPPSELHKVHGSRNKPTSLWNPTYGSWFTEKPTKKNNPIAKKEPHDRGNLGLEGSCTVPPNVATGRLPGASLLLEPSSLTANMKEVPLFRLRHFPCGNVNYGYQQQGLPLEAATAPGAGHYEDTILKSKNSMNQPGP

SMILES	pIC50 [1]	pIC50 [2]	pIC50 (Ephrin type-B receptor 4)	pIC50 [3]	pIC50 [4]	pIC50 [5]	pIC50 [6]	pIC50 [7]	pIC50 [8]	pIC50 [9]	pIC50 [10]	pIC50 (Aurora kinase A)	pIC50 [11]	pIC50 [13]	pIC50 [14]	pIC50 [15]	pIC50 [16]	pIC50 (Ephrin type-A receptor 4)	pIC50 [17]	pIC50 [18]	other results
COc1cc(O)c2c(c1)CCC[C@H](O)CC(=O)/C=C/C[C@H](C)OC2=O	< 5.00	< 5.00	< 5.00	5.12	< 5.00	6.74	< 5.00	< 5.00	6.72												
COc1cc(O)c2c(c1)CCC[C@H](O)[C@H](O)C(=O)/C=C\C[C@H](C)OC2=O	6.12	6.02	< 5.00	6.52	5.21	8.62	< 5.00	5.39	8.70	7.82	6.19	< 5.00	< 5.00	< 5.00	< 5.00	< 5.00	< 5.00	< 5.00	< 5.00	< 5.00	pIC50 [12]: < 5.00; pIC50 [19]: < 5.00; pIC50 [20]: < 5.00; pIC50 [21]: < 5.00; pIC50 (Insulin receptor): < 5.00; pIC50 [22]: < 5.00; pIC50 [23]: < 5.00; pIC50 [24]: < 5.00; pIC50 [25]: < 5.00; pIC50 [26]: < 5.00; pIC50 [27]: < 5.00; pIC50 [28]: < 5.00; pIC50 [29]: < 5.00; pIC50 [30]: < 5.00; pIC50 [31]: 7.24; degraded at 24 h [32]: < 1%; pIC50 [33]: < 5.00
COc1cc(O)c2c(c1)CCCCCC(=O)/C=C\C[C@H](C)OC2=O	5.46	< 5.00	< 5.00	< 5.00	< 5.00	7.02	< 5.00	< 5.00	6.77	5.16	< 5.00										pIC50 [34]: < 5.00
COc1cc(O)c2c(c1)/C=C/C[C@H](O)[C@H](O)C(=O)/C=C\C[C@H](C)OC2=O																					t1/2 (Plasma [35]): 20 min; t1/2 (Blood): 20 min; Stability (Plasma [36]): 50%
COc1cc(O)c2c(c1)CCC[C@H](O)CC(=O)/C=C\C[C@H](C)OC2=O	6.12	5.19	5.13	6.17	5.33	8.14	5.14	5.36	8.24			< 5.00	< 5.00	< 5.00	< 5.00	< 5.00	< 5.00	< 5.00	< 5.00	< 5.00	pIC50 [34]: 6.82; pIC50 [19]: < 5.00; pIC50 [20]: < 5.00; pIC50 [21]: < 5.00; pIC50 (Insulin receptor): < 5.00; pIC50 [22]: < 5.00; pIC50 [23]: < 5.00; pIC50 [24]: < 5.00; pIC50 [25]: < 5.00; pIC50 [26]: < 5.00; pIC50 [27]: < 5.00; pIC50 [28]: < 5.00; pIC50 [29]: < 5.00; pIC50 [30]: < 5.00; pIC50 [33]: < 5.00

— ChEMBL document CHEMBL1649097, “Kinase inhibition by deoxy analogues of the resorcylic lactone L-783277” (ACS Med Chem Lett, 2011)
